Data taken from ChEMBL document CHEMBL1122649, “3-Alkyl-2-aryl-3H-naphth[1,2-d]imidazoles, a novel class of nonacidic antiinflammatory agents” (J Med Chem, 1984).

How the values were obtained:
Format in all cases: functional
Rattus norvegicus [1] = test: Compound was evaluated for its gastroulcerogenic effect in rats at a peroral dose of 200 mg/kg, P<0.05.; conditions: route oral
Rattus norvegicus [2] = test: Compound was evaluated for its antiinflammatory activity in the cotton pellet induced granuloma(CPG) in normal rats at the dose 100 mg/kg p.o.; conditions: route oral
How it was run: (§1)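 Male Wistar rats (150–180 g), 7 per group. Two sterile 50 mg cotton pellets were implanted subcutaneously in the interscapular region under ether. Oral dosing in 0.5% methocel (10 mL/kg) daily for 6 days, starting 6 h after surgery. Animals were killed 24 h after the last dose; pellets with granuloma were dried 24 h at 80 °C. Percent inhibition versus vehicle controls.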

Rattus norvegicus [3] = test: Antiinflammatory activity was measured as the percentage inhibition of edema in carrageenan induced rat paw after peroral administration of 100 mg/kg of compound; conditions: route oral
How it was run: (§2)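 Female Wistar rats (120–150 g), 10 per dose, dosed orally with an aqueous suspension in 0.5% methocel (10 mL/kg) 1 h before 0.05 mL of 1% carrageenin in saline was injected into the right hind paw aponeurosis. Paw volume was read plethysmographically at injection and 4 h later. Inhibition is given relative to vehicle controls. Screening dose 200 mg/kg; 100 mg/kg was tested when inhibition exceeded 30%. Student's t test.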

Rattus norvegicus [4] = test: Antiinflammatory activity measured as the percentage inhibition of edema in carrageenan induced rat paw after peroral administration of 200 mg/kg of compound; conditions: route oral; how it was run: as §2
Rattus norvegicus [5] = test: (§3) Compound was evaluated for its antiinflammatory activity by adjuvant-induced polyarthritis test in rats at a dosage of 200 mg/kg administered orally; parameters: unit not given beside the values; conditions: route oral
How it was run: (§4)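 Female Wistar rats (130–150 g), 8 per dose. Killed Mycobacterium butyricum (0.6 mg in 0.1 mL mineral oil) was injected into the right hind plantar aponeurosis. Oral dosing in 0.5% methocel, once daily, curative scheme from day 14 to day 27. Read-outs: percent change in hind-paw volume versus controls; Newbould 0–4 lesion scores for front paws, tail and ears; plasma inflammation units by nephelometric turbidity before and after 30 min at 56 °C on day 27.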

Rattus norvegicus [6] = species on record: Rattus norvegicus; test: Compound was evaluated for its analgesic activity by Randall-Selitto test in comparison with that of Aspirine
How it was run: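 Randall–Selitto pain threshold, measured on the inflamed right hind paw of male Wistar rats (170–200 g), 10 per dose. Edema was induced with 0.1 mL of 20% yeast suspension in saline. Oral dosing in 0.5% methocel (10 mL/kg), highest dose one-fifth of LD50, then scaling down through 100, 50, 20, 10, 5 and 2 mg/kg. Threshold read before dosing, then hourly for 6 h. Potency expressed relative to aspirin = 1.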

Rattus norvegicus [7] = test: Compound was evaluated for its gastroulcerogenic effect in rats at a peroral dose of 200 mg/kg; conditions: route oral
Rattus norvegicus [8] = test: as §3; conditions: route oral; how it was run: as §4
Rattus norvegicus [9] = test: Compound was evaluated for its antiinflammatory activity in the cotton pellet induced granuloma(CPG) in normal rats at the dose 200 mg/kg p.o.; conditions: route oral; how it was run: as §1
Rattus norvegicus [10] = species on record: Rattus norvegicus; test: Compound was evaluated for its antipyretic activity by antipyresis effect in comparison with that of Aspirin.
How it was run: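 Male Sprague-Dawley rats (120–150 g), 6 per dose, starved 18 h and kept at 24 °C; rats above 38 °C were excluded. Fever was induced by subcutaneous 1 mL of filtered 5% peptone preincubated 48 h at 37 °C. Oral doses as in the analgesic test (top dose one-fifth of LD50, stepping down). Rectal thermocouple readings from 4 h after injection, then hourly for 4 h. Activity relative to aspirin = 1.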

Rattus norvegicus [11] = test: Compound was evaluated for its antiinflammatory activity in the cotton pellet induced granuloma(CPG) in normal rats at the dose 50 mg/kg p.o.; conditions: route oral; how it was run: as §1
Rattus norvegicus [12] = test: (§5) Compound was evaluated for its antiinflammatory activity by adjuvant-induced polyarthritis test in rats at a dosage of 100 mg/kg administered orally; conditions: route oral; how it was run: as §4
Rattus norvegicus [13] = test: as §5; parameters: unit not given beside the values; conditions: route oral; how it was run: as §4
Rattus norvegicus [14] = species on record: Rattus norvegicus; test: Compound was evaluated for its gastroulcerogenic effect with respect to treated and control groups. Treated and control groups are not statistically different when the index is <1; P<0.05.

For `CN(C)c1ccc(-c2nc3c4ccccc4ccc3n2C)cc1`, the Ulcerogenic index (Rattus norvegicus [1]) was 1.07, the inhibition in vivo at 100 mg/kg (Rattus norvegicus [2]) was 24% and the inhibition in vivo at 100 mg/kg (Rattus norvegicus [3]) was 54%. The inhibition in vivo at 200 mg/kg (Rattus norvegicus [4]) was 68%.

In the case of `Cn1c(-c2ccncc2)nc2c3ccccc3ccc21`, the “Mean volume of hind paws” value (Rattus norvegicus [5]) is reported as 20, the inhibition in vivo at 100 mg/kg (Rattus norvegicus [3]) is reported as 44% and the inhibition in vivo at 200 mg/kg (Rattus norvegicus [4]) is reported as 63%. It also gave an Activity (Rattus norvegicus [6]) of 2.4, a Ulcerogenic index (Rattus norvegicus [7]) of 0.31 and an Arthritis scores (Rattus norvegicus [8]) of 10. It also gave an Inflammation units (Rattus norvegicus [8]) of 3, an inhibition in vivo at 200 mg/kg (Rattus norvegicus [9]) of 33% and an Activity (Rattus norvegicus [10]) of 1.4.

`CC(=O)Oc1ccccc1C(=O)O` [ASPIRIN] was tested, and the Ulcerogenic index (Rattus norvegicus [1]) was 1.6, the inhibition in vivo at 50 mg/kg (Rattus norvegicus [11]) was 24% and the Activity (Rattus norvegicus [6]) was 1. The Activity (Rattus norvegicus [10]) was 1.

For `Cn1c(-c2cccs2)nc2c3ccccc3ccc21`, the “Mean volume of hind paws” value (Rattus norvegicus [5]) was 23, the inhibition in vivo at 100 mg/kg (Rattus norvegicus [3]) was 31% and the inhibition in vivo at 200 mg/kg (Rattus norvegicus [4]) was 40%. For the same molecule, the Activity (Rattus norvegicus [6]) was 1, the Ulcerogenic index (Rattus norvegicus [7]) was 0.12 and the Arthritis scores (Rattus norvegicus [8]) was 24. It also gave an Inflammation units (Rattus norvegicus [8]) of 18, an inhibition in vivo at 200 mg/kg (Rattus norvegicus [9]) of 31% and an Activity (Rattus norvegicus [10]) of 0.9.

`COc1ccc(-c2nc3c4ccccc4ccc3n2C(C)C)cc1` [TOMOXIPROLE] was tested, and the Arthritis scores (Rattus norvegicus [12]) was 77, the Inflammation units (Rattus norvegicus [12]) was 93 and the inhibition in vivo at 100 mg/kg (Rattus norvegicus [3]) was 45%. The inhibition in vivo at 200 mg/kg (Rattus norvegicus [4]) was 48%, the Activity (Rattus norvegicus [6]) was 2.2 and the “Mean volume of hind paws” value (Rattus norvegicus [13]) was 43. It also gave an inhibition in vivo at 200 mg/kg (Rattus norvegicus [9]) of 45% and an Activity (Rattus norvegicus [10]) of 0.7.

`Cn1c(-c2ccc(Cl)cc2)nc2c3ccccc3ccc21` gave an inhibition in vivo at 200 mg/kg (Rattus norvegicus [4]) of 21%.

Work on `Cn1c(-c2ccc(OCC(=O)O)cc2)nc2c3ccccc3ccc21` yielded an inhibition in vivo at 200 mg/kg (Rattus norvegicus [4]) of 7%.

`Cl.Cl.Cn1c(-c2cccnc2)nc2c3ccccc3ccc21` showed an inhibition in vivo at 200 mg/kg (Rattus norvegicus [4]) of 12%.

`CCCCn1c(-c2ccc(OC)cc2)nc2c3ccccc3ccc21` showed an inhibition in vivo at 200 mg/kg (Rattus norvegicus [4]) of 25%.

For `CC(=O)Oc1ccc(-c2nc3c4ccccc4ccc3n2C)cc1`, the inhibition in vivo at 200 mg/kg (Rattus norvegicus [4]) was 8%.

`Cn1c(-c2ccccc2)nc2c3ccccc3ccc21` gave an inhibition in vivo at 100 mg/kg (Rattus norvegicus [3]) of 37%, an inhibition in vivo at 200 mg/kg (Rattus norvegicus [4]) of 42% and an Activity (Rattus norvegicus [6]) of 0.9. It also gave a Ulcerogenic index (Rattus norvegicus [14]) of 0.33, an inhibition in vivo at 200 mg/kg (Rattus norvegicus [9]) of 24% and an Activity (Rattus norvegicus [10]) of 9.1.

`CCC(CC)n1c(-c2ccc(OC)cc2)nc2c3ccccc3ccc21` gave an inhibition in vivo at 200 mg/kg (Rattus norvegicus [4]) of 11%.

`COc1ccccc1-c1nc2c3ccccc3ccc2n1C` gave an inhibition in vivo at 200 mg/kg (Rattus norvegicus [4]) of 0%.

Work on `Cc1ccc(-c2nc3c4ccccc4ccc3n2C)cc1` yielded an inhibition in vivo at 200 mg/kg (Rattus norvegicus [4]) of 21%.

`CC(C)Oc1ccc(-c2nc3c4ccccc4ccc3n2C)cc1` gave an inhibition in vivo at 100 mg/kg (Rattus norvegicus [3]) of 25% and an inhibition in vivo at 200 mg/kg (Rattus norvegicus [4]) of 31%.

Molecule `COc1ccc(-c2nc3c4ccccc4ccc3n2C)cc1C` has an inhibition in vivo at 100 mg/kg (Rattus norvegicus [3]) of 24% and an inhibition in vivo at 200 mg/kg (Rattus norvegicus [4]) of 35%.

For `Cn1c(-c2ccc3c(c2)OCO3)nc2c3ccccc3ccc21`, the inhibition in vivo at 200 mg/kg (Rattus norvegicus [4]) was 28%.

Work on `Cn1c(-c2ccc(O)cc2)nc2c3ccccc3ccc21` yielded an inhibition in vivo at 200 mg/kg (Rattus norvegicus [4]) of 4%.

For `COc1ccc(-c2nc3c4ccccc4ccc3n2C(C)(C)C)cc1`, the inhibition in vivo at 200 mg/kg (Rattus norvegicus [4]) was 19%.

Molecule `Cc1cc(-c2nc3c4ccccc4ccc3n2C)cc(C)c1N(C)C` has an inhibition in vivo at 200 mg/kg (Rattus norvegicus [4]) of 14%.

With `CNc1ccc(-c2nc3c4ccccc4ccc3n2C)cc1` the Ulcerogenic index (Rattus norvegicus [1]) was 0.16, the inhibition in vivo at 100 mg/kg (Rattus norvegicus [2]) was 33% and the inhibition in vivo at 100 mg/kg (Rattus norvegicus [3]) was 47%. It also gave an inhibition in vivo at 200 mg/kg (Rattus norvegicus [4]) of 59%.
